Experimental data as given in ChEMBL document CHEMBL2216748 (J Med Chem, 2012).
Calls of active or inactive are those of the source.

Columns and labels:
[1] = molecular target: T1, Ribosyldihydronicotinamide dehydrogenase [quinone] (Homo sapiens) (UniProt P16083); experiment: Displacement of (S)-N4-(3-(3-(2-((4-carbamimidoylphenylamino)methyl)-1-methyl-N-(pyridin-2-yl)-1H-benzo[d]imidazole-5-carboxamido)propanamido)propyl)-N1-(15-oxo-19-((3aS,4S,6aR)-2-oxohexahydro-1H-thieno[3,4-d]imidazol-4-yl)-4,7,10-trioxa-14-azanonadecyl)-2-(4-(3-(trifluoromethyl)-3H-diazirin-3-yl)benzamido)succinamide from NQO2 in human HepG2 cell lysate after 1 hr by capture compound based LC/MS analysis
T1 sequence (whole entry): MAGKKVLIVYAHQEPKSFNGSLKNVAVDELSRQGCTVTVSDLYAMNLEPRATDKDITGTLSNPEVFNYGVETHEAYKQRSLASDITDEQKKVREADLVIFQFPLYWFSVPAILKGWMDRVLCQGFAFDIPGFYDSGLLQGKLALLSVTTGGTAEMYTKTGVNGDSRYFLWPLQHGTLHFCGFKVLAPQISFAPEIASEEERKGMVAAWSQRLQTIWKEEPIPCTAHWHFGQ
How it was run: (§1)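 Capture compound MS: 400 μg HepG2 or K562 lysate in capture buffer, precleared with streptavidin beads 30 min at 4 °C. Competition controls preincubated 30 min at 4 °C with free drug (10 μL of 1 mM). Capture compound (10 μL of 50 μM) equilibrated 1 h at 4 °C, UV-irradiated 10 min, streptavidin bead pulldown, on-bead trypsin digestion, nanoLC-MS/MS. Spectral counts compared capture vs competition (t test). HepG2 in quadruplicate, K562 in duplicate.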

[2] = molecular target: T2, Hypoxia up-regulated protein 1 (Homo sapiens) (UniProt Q9Y4L1); experiment: Displacement of 3-(1-methyl-N-(pyridin-2-yl)-2-((4-(N-((S)-6,9,25-trioxo-29-((3aS,4S,6aR)-2-oxohexahydro-1H-thieno[3,4-d]imidazol-4-yl)-8-(4-(3-(trifluoromethyl)-3H-diazirin-3-yl)benzamido)-14,17,20-trioxa-5,10,24-triazanonacosyl)carbamimidoyl)phenylamino)methyl)-1H-benzo[d]imidazole-5-carboxamido)propanoic acid from HYOU1 in human HepG2 cell lysate after 1 hr by capture compound based LC/MS analysis; assay type: cell-free; how it was run: as §1
T2 sequence (whole entry): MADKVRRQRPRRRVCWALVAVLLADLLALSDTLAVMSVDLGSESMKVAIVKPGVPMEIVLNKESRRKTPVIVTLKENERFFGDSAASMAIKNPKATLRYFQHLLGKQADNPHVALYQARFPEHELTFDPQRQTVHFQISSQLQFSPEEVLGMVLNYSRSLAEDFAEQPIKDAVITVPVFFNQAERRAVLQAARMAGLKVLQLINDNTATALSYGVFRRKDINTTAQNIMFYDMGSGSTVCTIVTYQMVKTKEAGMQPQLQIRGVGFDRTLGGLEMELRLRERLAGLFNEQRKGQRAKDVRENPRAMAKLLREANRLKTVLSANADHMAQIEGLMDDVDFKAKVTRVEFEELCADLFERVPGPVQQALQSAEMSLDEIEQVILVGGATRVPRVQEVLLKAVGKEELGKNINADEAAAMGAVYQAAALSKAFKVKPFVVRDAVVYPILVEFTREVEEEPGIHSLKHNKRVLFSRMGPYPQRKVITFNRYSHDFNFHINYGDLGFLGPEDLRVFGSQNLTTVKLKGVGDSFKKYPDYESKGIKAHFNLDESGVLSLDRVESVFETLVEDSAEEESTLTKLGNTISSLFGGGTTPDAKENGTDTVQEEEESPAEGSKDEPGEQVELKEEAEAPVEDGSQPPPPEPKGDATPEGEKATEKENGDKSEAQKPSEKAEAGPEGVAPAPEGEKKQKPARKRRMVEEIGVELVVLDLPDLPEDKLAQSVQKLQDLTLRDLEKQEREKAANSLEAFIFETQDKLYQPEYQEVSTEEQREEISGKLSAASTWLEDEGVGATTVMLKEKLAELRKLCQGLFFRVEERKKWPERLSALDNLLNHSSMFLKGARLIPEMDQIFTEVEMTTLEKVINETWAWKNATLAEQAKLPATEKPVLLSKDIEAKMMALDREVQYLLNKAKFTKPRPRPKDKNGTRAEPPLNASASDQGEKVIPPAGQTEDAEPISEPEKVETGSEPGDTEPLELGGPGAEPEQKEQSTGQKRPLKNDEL

[3] = molecular target: Heterogeneous nuclear ribonucleoproteins C1/C2 (Homo sapiens) (UniProt P07910); experiment: Displacement of 3-(1-methyl-N-(pyridin-2-yl)-2-((4-(N-((S)-6,9,25-trioxo-29-((3aS,4S,6aR)-2-oxohexahydro-1H-thieno[3,4-d]imidazol-4-yl)-8-(4-(3-(trifluoromethyl)-3H-diazirin-3-yl)benzamido)-14,17,20-trioxa-5,10,24-triazanonacosyl)carbamimidoyl)phenylamino)methyl)-1H-benzo[d]imidazole-5-carboxamido)propanoic acid from HNRPC in human HepG2 cell lysate after 1 hr by capture compound based LC/MS analysis; assay type: cell-free; how it was run: as §1
[4] = molecular target: T1, Ribosyldihydronicotinamide dehydrogenase [quinone] (Homo sapiens); experiment: Displacement of (S)-N4-(4-(3-(2-((4-carbamimidoylphenylamino)methyl)-1-methyl-N-(pyridin-2-yl)-1H-benzo[d]imidazole-5-carboxamido)propanamido)butyl)-N1-(15-oxo-19-((3aS,4S,6aR)-2-oxohexahydro-1H-thieno[3,4-d]imidazol-4-yl)-4,7,10-trioxa-14-azanonadecyl)-2-(4-(3-(trifluoromethyl)-3H-diazirin-3-yl)benzamido)succinamide from human recombinant NQO2 after 1 hr by silver staining-based SDS PAGE analysis
How it was run: (§2)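 Human recombinant NQO2 (1 μg) was preincubated 30 min at 4 °C with competitor, then capture compound was added at 5 μM final (competitors 100 μM final) and equilibrated 1 h at 4 °C. Samples were UV-irradiated 10 min, pulled down on streptavidin beads and resolved by silver-stained SDS-PAGE.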

[5] = molecular target: T1, Ribosyldihydronicotinamide dehydrogenase [quinone] (Homo sapiens); experiment: Displacement of 3-(1-methyl-N-(pyridin-2-yl)-2-((4-(N-((S)-6,9,25-trioxo-29-((3aS,4S,6aR)-2-oxohexahydro-1H-thieno[3,4-d]imidazol-4-yl)-8-(4-(3-(trifluoromethyl)-3H-diazirin-3-yl)benzamido)-14,17,20-trioxa-5,10,24-triazanonacosyl)carbamimidoyl)phenylamino)methyl)-1H-benzo[d]imidazole-5-carboxamido)propanoic acid from human recombinant NQO2 after 1 hr by silver staining-based SDS PAGE analysis; how it was run: as §2
[6] = molecular target: T1, Ribosyldihydronicotinamide dehydrogenase [quinone] (Homo sapiens); experiment: Displacement of (S)-N4-(4-(3-(2-((4-carbamimidoylphenylamino)methyl)-1-methyl-N-(pyridin-2-yl)-1H-benzo[d]imidazole-5-carboxamido)propanamido)butyl)-N1-(15-oxo-19-((3aS,4S,6aR)-2-oxohexahydro-1H-thieno[3,4-d]imidazol-4-yl)-4,7,10-trioxa-14-azanonadecyl)-2-(4-(3-(trifluoromethyl)-3H-diazirin-3-yl)benzamido)succinamide from NQO2 in human K562 cell lysate after 1 hr by capture compound based LC/MS analysis; assay type: cell-free; how it was run: as §1
[7] = molecular target: Adenosine kinase (Homo sapiens) (UniProt P55263); experiment: Displacement of 3-(1-methyl-N-(pyridin-2-yl)-2-((4-(N-((S)-6,9,25-trioxo-29-((3aS,4S,6aR)-2-oxohexahydro-1H-thieno[3,4-d]imidazol-4-yl)-8-(4-(3-(trifluoromethyl)-3H-diazirin-3-yl)benzamido)-14,17,20-trioxa-5,10,24-triazanonacosyl)carbamimidoyl)phenylamino)methyl)-1H-benzo[d]imidazole-5-carboxamido)propanoic acid from ADK in human HepG2 cell lysate after 1 hr by capture compound based LC/MS analysis; assay type: cell-free; how it was run: as §1

Measured: Activity

Chain of Heterogeneous nuclear ribonucleoproteins C1/C2 (Homo sapiens) (P07910 whole entry): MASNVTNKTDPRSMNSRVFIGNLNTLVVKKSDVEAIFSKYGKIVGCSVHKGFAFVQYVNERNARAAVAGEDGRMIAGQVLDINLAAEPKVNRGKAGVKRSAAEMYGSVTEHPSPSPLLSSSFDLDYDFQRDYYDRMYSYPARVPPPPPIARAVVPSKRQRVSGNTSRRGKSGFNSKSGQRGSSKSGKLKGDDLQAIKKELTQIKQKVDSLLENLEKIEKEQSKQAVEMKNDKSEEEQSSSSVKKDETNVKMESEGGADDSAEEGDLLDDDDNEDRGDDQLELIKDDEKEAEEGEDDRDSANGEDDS
Chain of Adenosine kinase (Homo sapiens) (P55263 2-362 limits assumed): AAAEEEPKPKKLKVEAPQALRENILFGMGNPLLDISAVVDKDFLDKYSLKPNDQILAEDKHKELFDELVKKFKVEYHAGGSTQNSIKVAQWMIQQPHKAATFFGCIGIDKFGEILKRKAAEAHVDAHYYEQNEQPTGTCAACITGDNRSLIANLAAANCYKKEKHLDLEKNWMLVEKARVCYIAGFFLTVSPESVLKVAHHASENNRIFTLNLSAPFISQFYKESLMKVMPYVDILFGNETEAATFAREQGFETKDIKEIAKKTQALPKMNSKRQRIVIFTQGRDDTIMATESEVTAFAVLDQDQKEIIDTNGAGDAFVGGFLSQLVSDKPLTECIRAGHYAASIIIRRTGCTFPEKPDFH

Cn1c(CNc2ccc(C(=N)N)cc2)nc2cc(C(=O)N(CCC(=O)O)c3ccccn3)ccc21 [DABIGATRAN]
active: all assays above
